From ChEMBL document CHEMBL4831480, “Identification of First-in-Class Inhibitors of Kallikrein-Related Peptidase 6 That Promote Oligodendrocyte Differentiation” (J Med Chem, 2021) come the findings set out here.

The target in one assay is T1, Kallikrein-6 (Homo sapiens, UniProt Q92876). Kind of assay: Inhibition of KLK6 (unknown origin) assessed as release of AMC fluorescent product using Boc-QAR-AMC as substrate incubated for 30 mins by microplate reader.
Turning to `CC(C)(C)c1ccc(O)c(CNc2ccc(CN)cc2)c1.Cl`, the IC50 entry is “Not Active”.

Take `Cl.NCc1ccc(NC(=O)c2cc3ccccc3[nH]2)cc1`: the IC50 result was “Not Active”.

For `NCc1ccc(NC(=O)c2c[nH]c3ccccc3c2=O)cc1`, the IC50 result was “Not Active”.

Turning to `Cl.NCc1ccc(NC(=O)c2ccc(F)cc2O)cc1`, the IC50 entry is “Not Active”.

As to `Cl.O=C(NC1CCNCC1)c1ccc2ccccc2c1O`, the IC50 entry is recorded as “Not Active”.

Take `Cl.NCc1ccc(NC(=O)c2c(O)ccc3ccccc23)cc1`: the IC50 result is reported as “Not Active”.

The next assay has as its target T1, Kallikrein-6. The assay is described as follows: Inhibition of KLK6 (unknown origin) assessed as release of AMC fluorescent product using Boc-QAR-AMC as substrate at 10 uM incubated for 30 mins by microplate reader. A digest of the protocol:
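KLK6 (activated with lysylendopeptidase) at 2 nM was preincubated 15 min at 37 °C with compound (10 μM screen, or a range within 0.1–100 μM) or DMSO <2%. Reaction started with Boc-QAR-AMC 100 μM in 50 mM Tris, 1 M citrate, 0.05% Brij-35, pH 7.4. AMC read at ex 360/em 460 nm for 30 min. % inhibition taken from initial rates versus DMSO; IC50 from curve fit; ≥3 independent experiments in duplicate.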
For the compound `Cc1cccc(O)c1C(=O)Nc1ccc(CN)cc1`, the inhibition came out at 7.27%.

Regarding `Cc1cccc(C(=O)Nc2ccc(CN)cc2)c1O`, the inhibition came to 20%.

In the case of `NCc1ccc(NC(=O)c2ccc(C(F)(F)F)cc2O)cc1`, the inhibition stood at 47%.

Regarding `Cc1ccc(O)c(C(=O)Nc2ccc(CN)cc2)c1`, the inhibition was found to be 26.5%.

Consider `NCc1ccc(NC(=O)c2ccc3ccccc3c2)cc1`, for which the inhibition came out at 19.8%.

In the case of `NCc1ccc(NC(=O)c2cc(Br)ccc2O)cc1`, the inhibition was 30%.

In the case of `NCc1ccc(NC(=O)c2ccccc2O)cc1`, the inhibition stood at 14.8%.

With `COc1ccc(O)c(C(=O)Nc2ccc(CN)cc2)c1`, the inhibition is 21.8%.

For `NCc1ccc(NC(=O)c2ncccc2O)cc1`, the inhibition turned out to be 8.86%.

By inhibition is commonly meant the change of the read-out against control, counted positive when it falls.
